The record followed here is ChEMBL document CHEMBL1153931.

Converted amounts (≈) assume the structure as drawn.

For the first test, the target named is T1, NH(3)-dependent NAD(+) synthetase (Bacillus anthracis, UniProt Q81RP3).
T1 sequence (Q81RP3 whole entry): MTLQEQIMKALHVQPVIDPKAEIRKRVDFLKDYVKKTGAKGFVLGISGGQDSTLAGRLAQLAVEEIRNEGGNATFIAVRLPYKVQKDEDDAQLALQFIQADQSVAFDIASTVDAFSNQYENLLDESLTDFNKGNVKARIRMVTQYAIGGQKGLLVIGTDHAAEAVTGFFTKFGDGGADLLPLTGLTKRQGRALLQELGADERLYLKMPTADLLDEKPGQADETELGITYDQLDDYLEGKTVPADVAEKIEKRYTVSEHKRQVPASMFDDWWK
Description: Inhibition of Bacillus anthracis NAD synthetase. An outline of the steps: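 Purified B. anthracis NADs (6 μg/ml) in 60 mM HEPPS pH 8.5 with 0.5 mM NH4Cl, 20 mM KCl, 10 mM MgCl2, 0.1 mM NaAD, 2.5% DMSO and 0.3% BOG. Started with 0.2 mM ATP, quenched with guanidine-HCl after 10 min. Compounds tested 600 to 0.6 μM in doubling dilutions. NAD measured by reverse-phase HPLC peak height. IC50 is the average of duplicate runs.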
With `NC(=O)c1c(NC(=S)NC(=O)c2cccc([N+](=O)[O-])c2)sc2c1CCCC2`, the IC50 – broadly, the concentration needed to halve the response being measured – turned out to be 186 µM. Same read-out and setting: for `O=C(Cn1nnc(N2CCOCC2)n1)N/N=C/c1ccc(-c2cccc([N+](=O)[O-])c2)o1` the value was 109 µM. `COc1ccc(Br)c(-c2nnc(-c3ccccc3NC(=O)NC(=O)c3ccccc3Cl)o2)c1` had an IC50 of 220 µM. Still for that read-out and setting: the value for `N#C/C(=C\c1ccccc1[N+](=O)[O-])C(=O)c1ccccc1` was 51 µM.

The subject of another test is Bacillus anthracis. Description: Antibacterial activity against Bacillus anthracis Sterne. In kind it is functional.
As for `COc1ccc(Oc2ccc([N+](=O)[O-])cc2C(=O)Nc2ccc(S(N)(=O)=O)cc2)cc1`, the MIC (in general, the lowest concentration that inhibits growth of the organism) was greater than 240 µM. `O=C(CCC(=O)Nc1ccc(Nc2ccccc2)cc1)Nc1ccc(Nc2ccccc2)cc1` had an MIC greater than 222 µM.

In the case of `Cc1cc(C)c2oc(-c3cccc(NC(=O)/C=C/c4cccc([N+](=O)[O-])c4)c3)nc2c1`, the MIC is greater than 240 µM. On the same count and under the same terms, the value for `O=C(Nc1cccc(/N=C/c2cc([N+](=O)[O-])ccc2O)c1)c1cccc(Br)c1` was greater than 227 µM; that for `O=C(Nc1cccc(/N=C/c2cc([N+](=O)[O-])ccc2O)c1)c1ccc(Cl)cc1Cl` was greater than 232 µM; that for `COc1cccc(NC(=O)Nc2nnc(COc3ccc([N+](=O)[O-])cc3)s2)c1` was greater than 240 µM.

Molecule `NC(=O)c1c(NC(=S)NC(=O)c2cccc([N+](=O)[O-])c2)sc2c1CCCC2` had an MIC greater than 240 µM. Take `NC(=O)c1ccc(NC(=O)c2ccc(Oc3ccc([N+](=O)[O-])cc3Cl)cc2)cc1`: the MIC was greater than 240 µM. Take `N/C(=N\OC(=O)c1ccc(Cl)c(Cl)c1)c1cccc(CSc2ccccn2)c1`: the MIC was greater than 240 µM. On the same count and under the same terms, the value for `O=C(Cn1nnc(N2CCOCC2)n1)N/N=C/c1ccc(-c2cccc([N+](=O)[O-])c2)o1` was greater than 240 µM; that for `COc1ccc(NC(=O)Nc2cccc(NC(=O)Nc3ccc(OC)cc3)c2F)cc1` was greater than 240 µM. As to `COc1ccc(NC(=O)Nc2ccc(Oc3ncnc4cc(Cl)ccc34)nc2)cc1OC1CCCC1`, the MIC is greater than 240 µM.

In turn, `O=C(Nc1cccc(Oc2ccc3c(c2)C(=O)N(c2ccccc2)C3=O)c1)c1cccc([N+](=O)[O-])c1` came in with an MIC greater than 240 µM. Still for that read-out and setting: the value for `O=C(Nc1cccc(C(=O)Nc2cccc3ccccc23)c1)c1cccc([N+](=O)[O-])c1` was greater than 240 µM; that for `COc1ccccc1NC(=O)NC(=O)c1ccc(-c2csnn2)cc1` was greater than 240 µM. Turning to `COc1ccc(Br)c(-c2nnc(-c3ccccc3NC(=O)NC(=O)c3ccccc3Cl)o2)c1`, the MIC is greater than 240 µM. In turn, `Cc1cc(-c2nnc(CSc3nnc(NC(=O)c4ccc(F)c(Cl)c4)s3)o2)ccc1[N+](=O)[O-]` showed an MIC greater than 240 µM. The same measure, in the same setting: for `COc1ccccc1NC(=O)COc1ccc(/C=C(/C#N)c2nc3ccccc3[nH]2)cc1` the value was greater than 240 µM; for `Cc1c(NC(=O)c2ccc(N3CCCC3)c([N+](=O)[O-])c2)cccc1-c1nc2ccccc2[nH]1`, greater than 240 µM; for `COc1ccc(CCNC(=O)NCc2cccc(CNC(=O)NCCc3ccc(OC)cc3)c2)cc1`, greater than 204 µM.

Take `O=C(Nc1ccc([N+](=O)[O-])cc1)Nc1ccc(S(=O)(=O)Nc2ccc(Cl)c(Cl)c2)cc1`: the MIC amounted to 1.9 µM (≈ 0.915 µg/mL).

The molecule `CCc1ccc(S(=O)(=O)Nc2c([N+](=O)[O-])ccc3ccccc23)cc1` had an MIC of 3.8 µM (≈ 1.35 µg/mL). On the same count and under the same terms, for `O=C1C=C(Nc2ccccc2C(=O)O)C(=O)C=C1Nc1ccccc1C(=O)O` the value was greater than 264 µM; for `O=C(Cn1cc(/C=C/c2[nH]c(=O)[nH]c(=O)c2[N+](=O)[O-])c2ccccc21)Nc1ccc(F)cc1`, greater than 223 µM; for `O=C(Nc1ccc([N+](=O)[O-])cc1)c1ccc(-c2nnc(-c3ccccc3)o2)cc1`, greater than 259 µM. Same read-out and setting: the value for `O=C(Nc1ccc(S(=O)(=O)Nc2ncccn2)cc1)Nc1ccc(Cl)c(Cl)c1` was 15 µM (≈ 6.57 µg/mL).

Molecule `O=[N+]([O-])c1ccc(O)c(/C=N/c2cccc(O)c2)c1` yielded an MIC greater than 387 µM. Molecule `N#C/C(=C\c1ccccc1[N+](=O)[O-])C(=O)c1ccccc1` displayed an MIC of 120 µM (≈ 33.4 µg/mL).

`O=C(COC(=O)c1ccc(NC(=O)c2ccc([N+](=O)[O-])cc2)cc1)c1ccc(F)cc1` registered an MIC greater than 237 µM.

Consider `O=C(Nc1ccc2oc(-c3cc(Br)ccc3Cl)nc2c1)c1cccc([N+](=O)[O-])c1`, for which the MIC is greater than 240 µM. Same read-out and setting: the value for `O=C(Nc1ccc(Cc2ccc(NC(=O)c3ccc4c(c3)OCO4)cc2)cc1)c1ccc2c(c1)OCO2` was greater than 240 µM; that for `O=[N+]([O-])c1ccc(-c2cnc(N/N=C/c3cccc([N+](=O)[O-])c3)nc2)cc1` was greater than 274 µM; that for `CCOC(=O)C1=C(Nc2cccc3ccccc23)S/C(=C\c2ccc([N+](=O)[O-])cc2)C1=O` was greater than 224 µM.

`Nc1ncnc(Nc2ccc(Cl)cc2C(=O)c2ccccc2Cl)c1[N+](=O)[O-]`: the MIC was greater than 247 µM. `O=C(Nc1ccccc1)Nc1ccc(NC(=O)c2ccc(NC(=O)Nc3ccccc3)cc2)cc1` registered an MIC greater than 240 µM.

For `Cc1onc(-c2ccccc2)c1NC(=O)Nc1ccc(Oc2ncnc3cc(Cl)ccc23)nc1`, the MIC was greater than 240 µM. On the same count and under the same terms, for `O=C(NC(=S)Nc1cc(-c2nc3ccccc3[nH]2)ccc1Cl)c1ccccc1[N+](=O)[O-]` the value was greater than 240 µM. `Cc1ccc(C(=O)Nc2cccc(-c3nc4ccccc4[nH]3)c2)cc1` returned an MIC greater than 240 µM. The same measure, in the same setting: for `Nc1c(C(=O)c2ccc([N+](=O)[O-])cc2)sc(Nc2ccccc2)c1-c1nc2ccccc2[nH]1` the value was greater than 240 µM. `O=C(Nc1ccc(/N=N/c2ccccc2)cc1)c1ccc([N+](=O)[O-])cc1` returned an MIC greater than 240 µM. Regarding `Cc1ccc(-c2nc3cc(Cl)ccc3o2)cc1CC(=O)c1cc([N+](=O)[O-])c(C)c([N+](=O)[O-])c1`, the MIC is greater than 240 µM. For the molecule `O=C(CSc1nc(Nc2ccccc2)nc(N2CCOCC2)n1)Nc1ccc([N+](=O)[O-])cc1O`, the MIC turned out to be 15 µM (≈ 7.25 µg/mL). In other words, the double-digit micromolar range. On the same count and under the same terms, the value for `NC(=O)c1ccc(/N=C/c2cc([N+](=O)[O-])ccc2Cl)cc1` was greater than 329 µM.
